Laboratory results from ChEMBL document CHEMBL3045046, “Synthesis, herbicidal activities, and 3D-QSAR of 2-cyanoacrylates containing aromatic methylamine moieties” (J Agric Food Chem, 2008).

Tests used:
Format in all cases: functional
Spinacia oleracea = experiment: Inhibition of photosynthetic electron transport in Spinacia oleracea (spinach)isolated chloroplasts assessed as inhibition of Hill reaction
In short: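 Chloroplasts from fresh spinach leaves, homogenised in ice-cold pH 7.8 buffer (0.4 M sucrose, 10 mM NaCl, 50 mM Tris-HCl), spun 3 min 120g then 5 min 1000g at 4 °C. Reaction buffer 350 mM NaCl, 10 mM Tris-HCl pH 7.8 with DCPIP; 2 min light (360 µmol m^-2 s^-1), DCPIP reduction at 620 nm. Compounds 0.01 mg/L–0.3 mg/mL in […]/water, ≥triplicate; IC50 by log-linear regression.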

Digitaria sanguinalis [1] = experiment: Herbicidal activity against hairy Digitaria sanguinalis (hairy crabgrass) assessed as inhibition of herb growth at 1.5 kg/ha during preemergence treatment protocol; details: pre-emergence, read-out: GI
Medicago sativa [2] = experiment: Herbicidal activity against Medicago sativa (alfalfa) assessed as inhibition of herb growth at 1.5 kg/ha during postemergence treatment protocol; details: post-emergence, read-out: GI
Medicago sativa [3] = experiment: Herbicidal activity against Medicago sativa (alfalfa) assessed as inhibition of herb growth at 1.5 kg/ha during preemergence treatment protocol; details: pre-emergence, read-out: GI
Brassica napus [4] = experiment: Herbicidal activity against Brassica napus (oilseed rape) assessed as inhibition of herb growth at 1.5 kg/ha during preemergence treatment protocol; details: pre-emergence, read-out: GI
Digitaria sanguinalis [5] = experiment: Herbicidal activity against hairy Digitaria sanguinalis (hairy crabgrass) assessed as inhibition of herb growth at 1.5 kg/ha during postemergence treatment protocol; details: post-emergence, read-out: GI
Amaranthus retroflexus [6] = experiment: Herbicidal activity against Amaranthus retroflexus assessed as inhibition of herb growth at 1.5 kg/ha during preemergence treatment protocol; details: pre-emergence, read-out: GI
Amaranthus retroflexus [7] = experiment: Herbicidal activity against Amaranthus retroflexus assessed as inhibition of herb growth at 1.5 kg/ha during postemergence treatment protocol; details: post-emergence, read-out: GI
Brassica napus [8] = experiment: Herbicidal activity against Brassica napus (oilseed rape) assessed as inhibition of herb growth at 1.5 kg/ha during postemergence treatment protocol; details: post-emergence, read-out: GI
[9] = Spinacia oleracea, read-out: pIC50 (converted)

Row | SMILES | IC50 (Spinacia oleracea) | IC50 (Spinacia oleracea; [9]) | inhibition of growth at 1500 g/ha (Digitaria sanguinalis [1]) | inhibition of growth at 1500 g/ha (Medicago sativa [2]) | inhibition of growth at 1500 g/ha (Medicago sativa [3]) | inhibition of growth at 1500 g/ha (Brassica napus [4]) | inhibition of growth at 1500 g/ha (Digitaria sanguinalis [5]) | inhibition of growth at 1500 g/ha (Amaranthus retroflexus [6]) | inhibition of growth at 1500 g/ha (Amaranthus retroflexus [7]) | inhibition of growth at 1500 g/ha (Brassica napus [8])
1 | CCOCCOC(=O)/C(C#N)=C(\NCc1cnc(OCC)s1)C(C)C | 0.223 ppm | 0.224 µM | 0% | 41.4% | 5.4% | 48.7% | 51.2% | 37.8% | 100% | 100%
2 | CCOCCOC(=O)/C(C#N)=C(\NCc1ccc(Br)nc1)SC | 0.084 ppm | 0.0832 µM | 0% | 59.9% | 12% | 23.9% | 60% | 91.9% | 100% | 100%
3 | CCOCCOC(=O)/C(C#N)=C(\NCc1ccc(N(C)C)nc1)SC | 0.292 ppm | 0.295 µM | 28.7% | 51.6% | 0% | 37.4% | 45.6% | 13.5% | 80.9% | 100%
4 | CCOCCOC(=O)/C(C#N)=C(\NCc1cnc(Br)s1)C(C)C | 0.107 ppm | 0.107 µM | 3% | 30.8% | 1.7% | 82.2% | 48% | 18.9% | 100% | 100%
5 | CCOCCOC(=O)/C(C#N)=C(\NCc1ccc(OCC(F)(F)F)nc1)SC | 0.048 ppm | 0.0479 µM | 0% | 54.2% | 0% | 10% | 100% | 0% | 100% | 100%
6 | CCCOc1ncc(CN/C(=C(/C#N)C(=O)OCCOCC)C(C)C)s1 | 0.08 ppm | 0.0794 µM | 6.9% | 48.7% | 0% | 9.8% | 52.8% | 27% | 100% | 100%
7 | CCOCCOC(=O)/C(C#N)=C(\NCc1ccc(Cl)nn1)SC | 3.99 ppm | 3.98 µM | 0% | 27.8% | 0% | 12.5% | 28.8% | 43.2% | 21.8% | 81%
8 | CCOCCOC(=O)/C(C#N)=C(/CC)NCc1ccc(Br)nc1 | 0.335 ppm | 0.339 µM | 18.8% | 77.8% | 28.8% | 71.9% | 95.2% | 21.6% | 100% | 100%
9 | CCOCCOC(=O)/C(C#N)=C(\NCC1CCCO1)SC (stereo not given) | 27.92 ppm | 20.9 µM | 35.7% | 23.4% | 21.8% | 0% | 0% | 9.5% | 37.8% | 47.5%
10 | CCOCCOC(=O)/C(C#N)=C(\NCc1ccoc1)C(C)C | 6.6 ppm | 6.61 µM | 33.6% | 13.2% | 10.5% | 0% | 0% | 22.1% | 27.4% | 51.9%
11 | CCOCCOC(=O)/C(C#N)=C(\NCc1ccc(OCC)nn1)SC | 12.29 ppm | 9.12 µM | 0% | 24.2% | 0% | 0% | 0.8% | 56.8% | 32.9% | 64.6%
